In the array DNA melting data of Ke et al. (doi:10.1101/2024.01.08.574731):

Assays:
[1] = folding enthalpy; higher = less favourable; fluorescence melt of hairpins on a sequencing array, two-state fit; conditions: sodium 0.088 M
Summary of the method: (§1)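 Bootstrapped two-state fits yielded melting temperature and folding enthalpy for library hairpins. Cy3 fluorescence, with annealed Cy3 and quencher oligos, was imaged on a sequenced MiSeq flow cell in 50 mM Na-HEPES pH 8.0, 25 mM NaCl in 2.5 °C steps up to 60 °C, and normalised to pre-quench Cy3 and to control constructs. Four replicates were combined by inverse variance, and fitted temperatures were raised by 9.35 °C to match UV melts.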

[2] = melting temperature; fluorescence melt of hairpins on a sequencing array, two-state fit, raised by 9.35 °C to match UV melts; conditions: sodium 0.088 M
Summary of the method: as §1

Sequence	folding enthalpy [1]	Tm [2]
GATCGGACGCCGATC ((((((...))))))	-37.4 kcal/mol	53.6 °C
GGATAGGGAAACCTGTCC (((.(((....))).)))	-30.9 kcal/mol	48.2 °C
GCTCTCGAAAGAGGTAGC ((((((....)))..)))	-25.4 kcal/mol	38.4 °C
GCCTCCCGAAAGGGGGC (((.(((....))))))	-27.1 kcal/mol	67.7 °C
CGGCGCGGAAACGCCCG (((.(((....))))))	-16.7 kcal/mol	56.5 °C
GACGTGCGAAAGCATGTC (((.(((....))).)))	-35.2 kcal/mol	65.1 °C
GATCTACGGTTAGATC ((((((....))))))	-30.3 kcal/mol	37.8 °C
GGGATAGGAAACTGTCCC ((((.((....)).))))	-35.9 kcal/mol	49.4 °C
GATCCAAAGCTGGATC ((((((....))))))	-36.3 kcal/mol	47.2 °C
GCTAAATCGAAAGATAGC (((..(((....))))))	-18.4 kcal/mol	33.9 °C
GCGCCGCGAAAGCATCGC (((..((....))..)))	-17 kcal/mol	51.2 °C
GCCAGGCGAAAGCCTCGC ((.((((....)))).))	-17.4 kcal/mol	54 °C
GATCGTGAGGACGATC ((((((....))))))	-34.1 kcal/mol	53.5 °C
GATCCGGGAAACCGGACC (.(((((....))))).)	-13.2 kcal/mol	44.1 °C
GAGTAGGGAAACTTACTC (((((.(....).)))))	-25.6 kcal/mol	35.5 °C
GTACAAGGAAACCTGTAC (((((.(....).)))))	-26.1 kcal/mol	38.2 °C
GGTCTCGAAAGAGTACC ((((((....))).)))	-24.3 kcal/mol	46.8 °C
GCTGTGCGAAAGCTCGGC ((.(.((....)).).))	-24.6 kcal/mol	56 °C
GGGAAGCGAAAGCTCCC (((.(((....))))))	-38.7 kcal/mol	59.7 °C
GCTCGTGGAAACACAAGC (((.(((....))).)))	-20 kcal/mol	43.9 °C
GACGCCGAAAGGCCTGTC ((((((....)))..)))	-13.5 kcal/mol	35.1 °C
GAGCCCGCGAAAGCGCTC (((..(((....))))))	-11.2 kcal/mol	39.2 °C
GTAGGTGGAAACACTTAC (((.(((....))).)))	-28.4 kcal/mol	39.5 °C

Sequence	folding enthalpy [1]	Tm [2]
GCGGCCCCCCGC ((((....))))	-23.8 kcal/mol	55 °C
GACGCCGAAAGGCTAGTC ((((((....)))..)))	-18.1 kcal/mol	46.8 °C
GGGAACGAAAGTTGTCCC ((((((....)))..)))	-18.1 kcal/mol	36.4 °C
GGCACGGGAAACCGCGCC (((.(((....))).)))	-44.1 kcal/mol	63.5 °C
GGCCTAGAAATAGGCC ((((((....))))))	-34.9 kcal/mol	62.8 °C
GCAATGCGAAAGCTTGGC ((.(.((....)).).))	-19.1 kcal/mol	40.6 °C
GTTGGCCGAAAGGCGAAC (((.(((....))).)))	-26.6 kcal/mol	57.4 °C
GATCCGTATACGGATC ((((((....))))))	-45.4 kcal/mol	62.1 °C
GCATTCGAAAGAAGATGC ((((((....)))..)))	-17.7 kcal/mol	36.2 °C
GAAGGCGAAAGCCGTTC ((((((....))).)))	-8.18 kcal/mol	43 °C
GACGAACGAAAGTTGTC (((.(((....))))))	-25.8 kcal/mol	44.9 °C
GATCTAGTCGTAGATC ((((((....))))))	-27.9 kcal/mol	44.3 °C
GCCTTGTCGAAAGACGGC (((..(((....))))))	-18 kcal/mol	47.8 °C
GATCAACCCGTTGATC ((((((....))))))	-42 kcal/mol	53 °C
GATCTGGTGGCAGATC ((((((....))))))	-33.9 kcal/mol	50.1 °C
GCACGCGGAAACGCGCGC ((.((((....)))).))	-23.5 kcal/mol	68.5 °C
CGATGGAAACATCG (((((....)))))	-23.9 kcal/mol	52.6 °C
GTCGCGGGAAACTGCGGC (.(((.(....).))).)	-27.1 kcal/mol	54.7 °C
GCCTCGCGAAAGCCCGGC (((..((....))..)))	-17.8 kcal/mol	42.8 °C
GCGATGCGAAAGCGTGGC ((.(.((....)).).))	-21.6 kcal/mol	54.7 °C
GCGTAACGAAAGTTCGC (((.(((....))))))	-36.1 kcal/mol	55.9 °C
GCCAAGCGAAAGCCCGGC (((..((....))..)))	-20.7 kcal/mol	45.8 °C
GTAAGACGAAAGTCCTAC (((.(((....))).)))	-15.7 kcal/mol	34.7 °C

Sequence	folding enthalpy [1]	Tm [2]
GTGGAGCCGAAAGGCCAC (((..(((....))))))	-13.7 kcal/mol	50.5 °C
GGAATGCGAAAGCAGTCC (((.(((....))).)))	-36.6 kcal/mol	61.2 °C
GCAGGGCGAAAGCTCAGC ((.(.((....)).).))	-18.4 kcal/mol	48.3 °C
GAGGTTGCGAAAGCACTC (((..(((....))))))	-11.3 kcal/mol	33.9 °C
GAACGCGGAAACACGTTC (((((.(....).)))))	-45.6 kcal/mol	48.1 °C
GATCTTGCCAAGATC ((((((...))))))	-26.1 kcal/mol	47.5 °C
GTGAGGGGAAACCCTCAC (((((((....)))))))	-33.4 kcal/mol	67.7 °C
GCGGGGCGAAAGCTCTGC ((.(.((....)).).))	-21.9 kcal/mol	61.9 °C
GTCAGCGAAAGCTCGAC ((((((....))).)))	-19.8 kcal/mol	48 °C
GGTCCCGAAAGGGGGACC ((((((....)))..)))	-25.4 kcal/mol	59.2 °C
GGAGCTGGAAACGGTTCC (((.(.(....).).)))	-17.5 kcal/mol	37.6 °C
GAATGGGGAAACTCATTC (((((.(....).)))))	-32.4 kcal/mol	40.1 °C
GATCGCCCCAGCGATC ((((((....))))))	-33.5 kcal/mol	68.5 °C
GTCTGCCGAAAGGCTGAC (((.(((....))).)))	-30.5 kcal/mol	62.1 °C
GTTTACGGAAACGCAAAC ((((.((....)).))))	-27.7 kcal/mol	37.3 °C
GATCATCAGAATGATC ((((((....))))))	-22.6 kcal/mol	46.9 °C
GCTACTCCGAAAGGAAGC (((..(((....))))))	-17.9 kcal/mol	30.1 °C
GATCGACTGCTCGATC ((((((....))))))	-43.4 kcal/mol	50.9 °C
GGCAATGGAAACATTGCC (((((((....)))))))	-42.1 kcal/mol	67 °C
GCCTCCGAAAGGAACGGC ((((((....)))..)))	-25.3 kcal/mol	46.9 °C
GAGGTACGAAAGTAGCTC (((.(((....))).)))	-44.4 kcal/mol	57.9 °C
GTACGGGGAAACCCGCAC ((.((((....)))).))	-18.6 kcal/mol	54.3 °C
GATCTCCTTGAGATC ((((((...))))))	-40.6 kcal/mol	54.4 °C

Sequence	folding enthalpy [1]	Tm [2]
GATCACGAGTGTGATC ((((((....))))))	-37.7 kcal/mol	56.3 °C
GTGTCCGAAAGGATCAC ((((((....))).)))	-25.2 kcal/mol	51 °C
GCCACTACGAAAGTAGGC (((..(((....))))))	-13.1 kcal/mol	41.5 °C
GAAAAAGCGAAAGCTTTC (((..(((....))))))	-12.1 kcal/mol	33.2 °C
GGTAGCGAAAGCTATACC ((((((....)))..)))	-15.5 kcal/mol	44 °C
GATCACAATAGTGATC ((((((....))))))	-38.3 kcal/mol	60.8 °C
GTTTTACGAAAGTATAAC (((.(((....))).)))	-23.9 kcal/mol	37.5 °C
GGGTTCGAAAGAATCCCC ((((((....)))..)))	-15.9 kcal/mol	50.6 °C
GCCCAAGCGAAAGCTGGC (((..(((....))))))	-17.6 kcal/mol	53.6 °C
GGTTCAGGAAACTAAACC ((((.((....)).))))	-15.3 kcal/mol	28.6 °C
GCCCCGGGAAACCGGAGC ((.((((....)))).))	-22.7 kcal/mol	56.1 °C
GGAAGTCGAAAGACCTCC (((.(((....))).)))	-27.1 kcal/mol	43.3 °C
GCCCCGCGAAAGCTCGGC (((..((....))..)))	-20.3 kcal/mol	38.8 °C
GCCTTCGAAAGAATCGGC ((((((....)))..)))	-23.4 kcal/mol	34.8 °C
GATCACCTCAGTGATC ((((((....))))))	-42.3 kcal/mol	59.6 °C
GATCTGGCCTCAGATC ((((((....))))))	-41.7 kcal/mol	51.7 °C
GATTCTGGAAACAGAGTC ((.((((....)))).))	-30.2 kcal/mol	38.3 °C
GTAGAGGGAAACCTCTGC (.(((((....))))).)	-23.1 kcal/mol	45.9 °C
TCTTCGAAAGAAGA (((((....)))))	-18.8 kcal/mol	45.8 °C
GTCGAGGGAAACCTCAAC ((.((((....)))).))	-18.1 kcal/mol	36.5 °C
GGCCACGGAAACGCGGCC ((((.((....)).))))	-40.4 kcal/mol	66.5 °C
GGATAAGGAAACTTATCC (((((((....)))))))	-37.6 kcal/mol	52.8 °C
GCCAGATCGAAAGATGGC (((..(((....))))))	-27.4 kcal/mol	48.2 °C
